Source: PMC7686291 (Psychopharmacology, 2020)
Structures can show the parent of a compound that is named as a salt.

Columns and labels:
[1] = tested on: human transporters (DAT, SERT); settings: cited from earlier work; for DAT/SERT ratio in transfected cells: ref Luethi et al. 2019; for DAT/SERT ratio from uptake inhibition potencies: transfected HEK cells, human transporters, ref Rickli et al. 2015
[2] = biological target: dopamine transporters (DAT) (Rattus norvegicus, UniProt P23977); assay: Transporter release assay, [3H]MPP+ via DAT, rat brain synaptosomes; assay type: biochemical; settings: for Emax: read-out: DAT release %Emax; for Times more potent than MDA at DAT release / Times more potent than MDMA at DAT release: ratio of EC50 values, synaptosomes; for DAT release %Emax: % of maximal release defined with 10 μM tyramine
Sequence of dopamine transporters (DAT) (P23977 whole entry): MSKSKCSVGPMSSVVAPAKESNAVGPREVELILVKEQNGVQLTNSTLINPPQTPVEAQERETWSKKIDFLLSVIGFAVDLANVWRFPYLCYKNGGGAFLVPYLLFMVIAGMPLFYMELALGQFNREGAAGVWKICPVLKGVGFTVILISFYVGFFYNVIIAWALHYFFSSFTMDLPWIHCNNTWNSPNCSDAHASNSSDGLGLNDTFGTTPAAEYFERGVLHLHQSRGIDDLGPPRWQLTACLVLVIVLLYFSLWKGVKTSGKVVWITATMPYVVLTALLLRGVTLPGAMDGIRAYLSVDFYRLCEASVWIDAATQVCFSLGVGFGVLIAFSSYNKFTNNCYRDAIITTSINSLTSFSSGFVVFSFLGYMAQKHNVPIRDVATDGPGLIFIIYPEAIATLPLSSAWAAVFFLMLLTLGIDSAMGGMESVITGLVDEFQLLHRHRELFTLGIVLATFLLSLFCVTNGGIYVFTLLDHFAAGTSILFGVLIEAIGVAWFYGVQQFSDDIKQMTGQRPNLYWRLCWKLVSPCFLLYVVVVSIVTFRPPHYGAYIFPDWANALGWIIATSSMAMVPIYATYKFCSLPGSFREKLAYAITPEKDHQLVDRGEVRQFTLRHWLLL
Method in brief: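 Striatal synaptosomes from male Sprague-Dawley rats, prepared in 10% sucrose containing 1 μM reserpine; no unlabeled blockers added. Loaded 1 h to steady state with 9 nM [3H]MPP+ in Krebs-phosphate buffer; test compound at various concentrations added for 30 min. Ended by rapid vacuum filtration and scintillation counting of filter-bound radioactivity. EC50 by non-linear regression; efficacy relative to maximal release by 10 μM tyramine.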

[3] = biological target: serotonin transporters (SERT) (Rattus norvegicus, UniProt P31652); assay: Transporter release assay, [3H]5-HT via SERT, rat brain synaptosomes; assay type: biochemical; settings: for Emax: read-out: SERT release %Emax; for SERT release %Emax: % of maximal release defined with 100 μM tyramine
Sequence of serotonin transporters (SERT) (P31652 whole entry): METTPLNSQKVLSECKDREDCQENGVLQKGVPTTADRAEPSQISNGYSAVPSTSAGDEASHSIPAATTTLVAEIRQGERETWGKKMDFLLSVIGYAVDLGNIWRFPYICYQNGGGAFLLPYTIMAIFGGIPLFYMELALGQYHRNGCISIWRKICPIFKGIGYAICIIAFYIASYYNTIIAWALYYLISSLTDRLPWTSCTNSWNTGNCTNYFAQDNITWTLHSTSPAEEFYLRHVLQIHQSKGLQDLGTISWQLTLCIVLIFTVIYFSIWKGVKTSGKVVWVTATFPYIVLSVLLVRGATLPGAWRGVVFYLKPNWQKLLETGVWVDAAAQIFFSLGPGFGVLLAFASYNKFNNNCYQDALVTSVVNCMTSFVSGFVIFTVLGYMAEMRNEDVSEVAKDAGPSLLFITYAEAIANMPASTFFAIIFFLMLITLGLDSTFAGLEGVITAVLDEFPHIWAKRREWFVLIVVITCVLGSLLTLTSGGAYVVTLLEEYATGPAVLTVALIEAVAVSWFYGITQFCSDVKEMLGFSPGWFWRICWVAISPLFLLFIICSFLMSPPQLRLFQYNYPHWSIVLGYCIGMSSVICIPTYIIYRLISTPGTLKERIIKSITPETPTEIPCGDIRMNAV
Method in brief: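 Synaptosomes from whole brain minus striatum and cerebellum of male Sprague-Dawley rats, made in 10% sucrose with 1 μM reserpine plus 100 nM GBR12935 and nomifensine. Preloaded 1 h to steady state with 5 nM [3H]5-HT in Krebs-phosphate buffer, then incubated 5 min with test compound at various concentrations. Stopped by vacuum filtration; retained label counted by scintillation. EC50 from non-linear regression; efficacy as % of release by 100 μM tyramine.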

[4] = tested on: extracellular 5-HT in nucleus accumbens; assay: In vivo microdialysis in nucleus accumbens, dialysate 5-HT; design: species or system rat; settings: male rats
Method in brief: (§1)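 Male Sprague-Dawley rats (300–400 g) were fitted with a jugular catheter and a nucleus accumbens guide cannula under pentobarbital (60 mg/kg i.p.), with ≥1 week recovery. Probes (2×0.5 mm) were perfused with Ringers' at 0.6 μL/min overnight. 20-min dialysates were assayed by microbore HPLC-ECD. After three stable baselines: i.v. dose at time zero, threefold higher dose at 60 min. Saline 1 mL/kg controls; n = 7/group; % baseline; dose × time ANOVA, Bonferroni.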

conscious male rats = assay: Horizontal ambulation; assay type: in vivo, rat; settings: for Duration of behavioral activation (forward ambulation) post-injection: i.v.
Method in brief: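 Conscious, tethered male Sprague-Dawley rats (300–400 g) with jugular catheters were placed overnight in photobeam arenas during accumbens microdialysis. Horizontal-plane movement was counted in 20-min bins over 120 min. Two i.v. injections: first dose at time zero, threefold higher dose 60 min later. Saline (1 mL/kg) controls; n = 7/group. Data normalized to three preinjection bins; dose × time ANOVA versus saline with Bonferroni tests.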

[5] = biological target: norepinephrine transporters (NET) (Rattus norvegicus, UniProt Q63380); assay: Transporter release assay, [3H]MPP+ via NET, rat brain synaptosomes; assay type: biochemical; settings: for Emax: read-out: NET release %Emax; for Times more potent than MDA at NET release / Times more potent than MDMA at NET release: ratio of EC50 values, synaptosomes; for NET release %Emax: % of maximal release defined with 10 μM tyramine
Sequence of norepinephrine transporters (NET) (Q63380 1-617): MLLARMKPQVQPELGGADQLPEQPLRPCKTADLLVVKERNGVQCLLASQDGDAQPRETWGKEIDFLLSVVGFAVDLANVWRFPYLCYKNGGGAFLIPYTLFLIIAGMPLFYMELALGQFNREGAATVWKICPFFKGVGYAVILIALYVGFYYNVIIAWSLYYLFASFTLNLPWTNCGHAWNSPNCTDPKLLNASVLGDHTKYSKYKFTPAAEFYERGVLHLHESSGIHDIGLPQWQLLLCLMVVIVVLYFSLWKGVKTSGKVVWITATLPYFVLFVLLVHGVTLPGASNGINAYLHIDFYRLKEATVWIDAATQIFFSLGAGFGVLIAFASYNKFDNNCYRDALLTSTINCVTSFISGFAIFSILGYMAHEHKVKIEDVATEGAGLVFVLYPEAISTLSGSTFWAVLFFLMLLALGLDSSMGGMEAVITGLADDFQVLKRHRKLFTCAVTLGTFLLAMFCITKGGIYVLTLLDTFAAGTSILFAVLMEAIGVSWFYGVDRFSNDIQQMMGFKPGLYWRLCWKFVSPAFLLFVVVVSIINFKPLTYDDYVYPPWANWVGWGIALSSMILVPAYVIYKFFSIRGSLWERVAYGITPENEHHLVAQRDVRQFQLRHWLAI
Method in brief: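 Male Sprague-Dawley rat whole brain minus striatum and cerebellum gave synaptosomes in 10% sucrose with 1 μM reserpine, 100 nM GBR12935 and citalopram. After 1 h preloading with 9 nM [3H]MPP+ in Krebs-phosphate buffer, incubated 30 min with varied test compound concentrations. Filtration, then scintillation counting of retained radioactivity. EC50 from non-linear regression; efficacy as % of 10 μM tyramine release.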

[6] = tested on: extracellular dopamine in nucleus accumbens; assay: In vivo microdialysis in nucleus accumbens, dialysate dopamine; design: species or system rat; settings: male rats; for Peak increase of dialysate dopamine above baseline: 1.0 mg/kg i.v. given 60 min after 0.3 mg/kg
Method in brief: as §1

mice = settings: ref Dolan et al. (2017), cited from earlier work
[7] = tested on: dialysate 5-HT in corpus striatum; settings: ref Fuwa et al. 2016, cited from earlier work
[8] = tested on: dialysate dopamine in corpus striatum; settings: oral 0.08 mmol/kg (~17 mg/kg), male CD-1 mice, ref Fuwa et al. 2016; cited from earlier work
rats = rats trained with MDMA 1.5 mg/kg i.p., ref Dolan et al. (2017), cited from earlier work
[9] = 3 mg/kg i.v. given 60 min after 1 mg/kg
[10] = ratio of EC50 values, synaptosomes
[11] = 1.0 mg/kg i.v. given 60 min after 0.3 mg/kg

CC(N)Cc1ccc2c(c1)OCO2 (racemic) [MDA, (±)-3,4-Methylenedioxyamphetamine HCl, reference compound]
DAT/SERT ratio in transfected cells [1]: 0.25
EC50 [2]: 106 ± 7 nM
Emax [2]: 104%
EC50 [3]: 162 ± 28 nM
Emax [3]: 109%
Peak effect on dialysate 5-HT above baseline ([4]; 1 mg/kg i.v., first dose): 4.6 fold
Peak effect on dialysate 5-HT above baseline [4, 9]: 11.2 fold
Fold less potent than 5-APB and 6-APB at increasing dialysate 5-HT ([4]; in vivo microdialysis, i.v.): 3 fold
Effect on locomotion vs saline (post hoc analysis) (conscious male rats; 1 mg/kg i.v., first dose): did not significantly increase locomotion
Peak effect on ambulation above baseline (conscious male rats; [9]): 30 fold
Ambulation above baseline at the 120 min point (conscious male rats; 60 min after 3 mg/kg i.v.): about 18 fold
Duration of behavioral activation (forward ambulation) post-injection (conscious male rats): at least 2 h
EC50 [5]: 47 ± 7 nM
Emax [5]: 91%

CNC(C)Cc1ccc2c(c1)OCO2 (racemic) [MDMA, (±)-3,4-methylenedioxymethamphetamine HCl, reference compound]
DAT/SERT ratio in transfected cells [1]: 0.12
EC50 [2]: 120 ± 8 nM
Emax [2]: 101%
EC50 [3]: 85 ± 16 nM
Emax [3]: 104%
EC50 [5]: 90 ± 13 nM
Emax [5]: 99%

CC(N)Cc1ccc2occc2c1 (stereo not shown) [5-APB, 1-(1-Benzofuran-5-yl)propan-2-amine]
DAT/SERT ratio from uptake inhibition potencies [1]: 0.05
Effect on dialysate dopamine vs saline (post hoc test) ([6]; 0.3 mg/kg i.v.): failed to significantly increase dopamine levels
Peak increase of dialysate dopamine above baseline [6]: 6.7 fold
ED50 for increase of forward locomotion (mice; i.p.): 3.27 mg/kg
Potency to stimulate activity, fold greater than that of MDMA (mice; Gatch et al. 2019): at least 3 fold
Increase in dialysate 5-HT ([7]; oral 0.08 mmol/kg (~17 mg/kg), corpus striatum, male CD-1 mice): 23 fold
Time the rise in extracellular 5-HT was maintained post-injection ([7]; oral 0.08 mmol/kg, mice): up to 3 h
EC50 [2]: 31 ± 3 nM
Times more potent than MDA at DAT release [2]: 3.4 fold
Emax [2]: 103%
EC50 [3]: 19 ± 2 nM
Times more potent than 5-MAPB at SERT release [3, 10]: 3.4 times
Times more potent than MDA at SERT release [3, 10]: 8.5 fold
Emax [3]: 104%
Peak effect on dialysate 5-HT above baseline [4, 11]: 17.7 fold
Increase of dialysate 5-HT ([4]; 20 min after 0.3 mg/kg i.v.): 5.7 fold
Dialysate 5-HT above baseline at the 120 min point ([4]; 120 min point, 60 min after 1.0 mg/kg i.v.): 11.3 fold
Peak effect on ambulation above baseline (conscious male rats; [11]): 21 fold
Ambulation above baseline at the 120 min point (conscious male rats; 60 min after 1.0 mg/kg i.v.): 14.0 fold
Duration of behavioral activation (forward ambulation) post-injection (conscious male rats): at least 2 h
Increase in dialysate dopamine [8]: 8 fold
EC50 [5]: 21 ± 4 nM
Times more potent than MDA at NET release [5]: 2–3 times
Emax [5]: 103%
ED50 to substitute for the MDMA stimulus cue (rats; i.p.): 0.27 mg/kg
Substitution for the discriminative stimulus effects of MDMA (rats): fully substitutes

CNC(C)Cc1ccc2occc2c1 (stereo not shown) [5-MAPB]
DAT release %Emax [2]: 103%
Times more potent than MDMA at DAT release [2]: at least 3 times
SERT release %Emax [3]: 103%
Times more potent than MDMA at SERT release [3, 10]: up to 2.5 times
NET release %Emax [5]: 99%
Times more potent than MDMA at NET release [5]: ≥ 3.75 times

CC(N)Cc1ccc2ccoc2c1 (stereo not shown) [6-APB, 1-(1-benzofuran-6-yl)propan-2-amine]
DAT/SERT ratio from uptake inhibition potencies [1]: 0.29
Peak increase of dialysate dopamine above baseline [6]: 8.4 fold
Increase of dialysate dopamine ([6]; 20 min after 0.3 mg/kg i.v.): 2.6 fold
Increase of dialysate dopamine ([6]; 40 min after 0.3 mg/kg i.v.): 3.3 fold
EC50 [2]: 10 ± 1 nM
Times more potent than MDA at DAT release [2]: 10 fold
Emax [2]: 101%
EC50 [3]: 36 ± 5 nM
Times more potent than MDA at SERT release [3, 10]: 4.5 fold
Emax [3]: 100%
Peak effect on dialysate 5-HT above baseline [4, 11]: 16 fold
Effect on locomotion vs saline (post hoc analysis) (conscious male rats; 0.3 mg/kg i.v.): failed to result in significant increases in locomotion
Peak effect on ambulation above baseline (conscious male rats; [11]): 24 fold
Duration of behavioral activation (forward ambulation) post-injection (conscious male rats): at least 2 h
EC50 [5]: 14 ± 2 nM
Times more potent than MDA at NET release [5]: 2–3 times
Emax [5]: 98%

CNC(C)Cc1ccc2ccoc2c1 (stereo not shown) [6-MAPB]
DAT release %Emax [2]: 106%
Times more potent than MDMA at DAT release [2]: at least 3 times
SERT release %Emax [3]: 106%
Times more potent than MDMA at SERT release [3, 10]: up to 2.5 times
NET release %Emax [5]: 100%
Times more potent than MDMA at NET release [5]: ≥ 3.75 times
